These results are taken from ChEMBL document CHEMBL4699388, “Antiproliferative activities of tricyclic amides derived from beta-caryophyllene via the Ritter reaction against MDA-MB-231 breast cancer cells” (RSC Med Chem, 2020).

One may read the IC50 as the midpoint of a concentration-inhibition curve.

Data set [1] is described as follows: Aqueous solubility of the compound. The format is physicochemical. As to conditions: buffer.
Data set [2] deals with MDA-MB-231. The data set is described as follows: Antiproliferative activity against human MDA-MB-231 cells assessed as reduction in cell viability at 50 uM measured after 48 hrs by MTS assay. The format is functional, cell-based. The essentials: (§1)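 MDA-MB-231 cells exposed to compounds at 25 and 50 μM for 48 h. Viability is compared with a DMSO-treated control. Mean ± SEM from three separate experiments; significance vs control.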
A general note: Tetrazolium dyes change colour on reduction, which living cells bring about.

The subject of data set [3] is MDA-MB-231. The data set is described as follows: Induction of apoptosis in human MDA-MB-231 cells assessed as late apoptotic cells at 20 uM measured after 48 hrs by annexicV-FITC/propidium iodide staining based flow cytometry analysis (reference value: 4.4 %). The format is functional. On the technique in general: A flow cytometer gives signals particle by particle.

Data set [4] relates to MDA-MB-231. The data set is described as follows: Antiproliferative activity against human MDA-MB-231 cells assessed as reduction in cell viability at 25 to 50 uM measured after 48 hrs by MTS assay. Conditions: dose microM 25-50, time 48.0 hrs. The format is functional, cell-based. The essentials:
as §1

For data set [5], the system named is MDA-MB-231. The data set is described as follows: Induction of apoptosis in human MDA-MB-231 cells assessed as early apoptotic cells at 20 uM measured after 48 hrs by annexicV-FITC/propidium iodide staining based flow cytometry analysis (reference value: 5.8 %). The data set is classed as functional.
The subject of data set [6] is MDA-MB-231. The data set is described as follows: Induction of apoptosis in human MDA-MB-231 cells assessed as healthy cells at 20 uM measured after 48 hrs by annexicV-FITC/propidium iodide staining based flow cytometry analysis (reference value: 87.4 %). The format is functional.
The subject of data set [7] is MDA-MB-231. The data set is described as follows: Antiproliferative activity against human MDA-MB-231 cells assessed as reduction in cell viability at 5 uM measured after 48 hrs by MTS assay. The data set is classed as functional, cell-based.
Data set [8] in a line: Selectivity ratio of cytotoxicity against African green monkey Vero cells assessed as reduction in cell viability measured after 72 hrs by resazurin assay to antiproliferative activity against human MDA-MB-231 cells assessed as reduction in cell viability measured after 48 hrs by MTS assay. The data set is classed as toxicity, cell-based. As to conditions: Vero cells versus MDA-MB-231 cells.

For data set [9], the system named is Vero. The data set is described as follows: Cytotoxicity against African green monkey Vero cells assessed as reduction in cell viability measured after 72 hrs by resazurin assay. The format is cell-based. As to conditions: chlorocebus sabaeus. In general terms: Resazurin is reduced to fluorescent resorufin, in cell work by metabolically active cells.
The subject of data set [10] is MDA-MB-231. The data set is described as follows: Antiproliferative activity against human MDA-MB-231 cells assessed as reduction in cell viability measured after 48 hrs by MTS assay. The data set is classed as functional, cell-based. As to conditions: MDA-MB-231, 48 h. The essentials:
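Concentration–response in MDA-MB-231 cells across a wide concentration range. The dose–response data are used to calculate IC50 for proliferation (MTS).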

Data set [11] has as its system MDA-MB-231. The data set is described as follows: Cell cycle arrest in human MDA-MB-231 cells at 10 uM measured after 24 hrs by RNaseA/propidium iodide staining based flow cytometry analysis. The format is functional. The procedure, abridged: (§2)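 MDA-MB-231 cells treated 24 h with 10 μM or 9 μM test agent or DMSO control. Cell cycle distribution is read by flow cytometry and expressed as percentage change from control. Mean ± SEM, three separate experiments; p vs DMSO control.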

The subject of data set [12] is MDA-MB-231. The data set is described as follows: Induction of apoptosis in human MDA-MB-231 cells assessed as necrotic cells at 20 uM measured after 48 hrs by annexicV-FITC/propidium iodide staining based flow cytometry analysis (reference value: 2.4 %). The format is functional.
Data set [13] concerns Vero. The data set is described as follows: Cytotoxicity against African green monkey Vero cells assessed as reduction in cell viability measured at 168 uM after 72 hrs by resazurin assay relative to control. The data set is classed as cell-based. Conditions: chlorocebus sabaeus.
In data set [14] the test system is MDA-MB-231. The data set is described as follows: Cell cycle arrest in human MDA-MB-231 cells assessed as decrease in cell population at G0/G1 phase at 9 uM measured after 24 hrs by RNaseA/propidium iodide staining based flow cytometry analysis. The format is functional. The essentials:
as §2

Data set [15] concerns Vero. The data set is described as follows: Cytotoxicity against African green monkey Vero cells assessed as reduction in cell viability measured at 129 uM after 72 hrs by resazurin assay relative to control. As to conditions: chlorocebus sabaeus. The format is cell-based.
In data set [16] the test system is MDA-MB-231. The data set is described as follows: Induction of apoptotic cell death in human MDA-MB-231 cells at 20 uM measured after 48 hrs by annexicV-FITC/propidium iodide staining based flow cytometry analysis. The format is functional.
Data set [17] concerns MDA-MB-231. The data set is described as follows: Cell cycle arrest in human MDA-MB-231 cells assessed as accumulation at G2/M phase at 9 uM measured after 24 hrs by RNaseA/propidium iodide staining based flow cytometry analysis relative to control. The format is functional. The procedure, abridged: as §2

Active and inactive are the calls of the source. The rule behind the calls is not given here.

Turning to `CCCCCN[C@]12CCC[C@](C)(CC[C@@H]3[C@@H]1CC3(C)C)C2`, the solubility entry in data set [1] was “Insoluble”. In [2], the result was Active.
For the compound `CC1(C)C[C@H](NC(=O)CCl)[C@]23CCC[C@@](C)(CC[C@@H]12)C3`, the Activity in data set [3] was determined as 13.9%; in data set [5], 9.9%; in data set [6] it was 57.8%; in [9], 168 µM; in data set [12], 18.4%; in data set [13] it was 89%. For the same compound, in data set [4], the outcome was Active. Besides, in data set [7], the inhibition result is “Active”. In addition, the selectivity ratio in data set [8] came to 33. Further, the IC50 in [10] stood at 9.7 µM. In addition, the result in data set [11] was inactive.
As for `CC1(C)C[C@H]2[C@H]1CC[C@@]1(C)CCC[C@]2(NC(=O)CCl)C1`, the result in data set [4] was Active. In [10], the IC50 was 21.4 µM.
The corresponding values for `CC1(C)C[C@H]2[C@H]1CC[C@@]1(C)CCC[C@]2(N)C1` are “Active” and 34.9 µM.
In the case of `CC1(C)C[C@H](NC(=O)CCl)[C@]23CC[C@@H](NC(=O)CCl)[C@@](C)(CC[C@@H]12)C3`, the Activity in data set [3] worked out at 74.3%; in data set [5], 13.5%; in data set [15], 88%; in [6] it was 7.6%; in data set [9], 129 µM; in [12], 4.6%. In [17], the Activity came to 91%. The outcome in [4], in [14] and in data set [16] was Active. Moreover, the inhibition result in [7] was “Active”. Besides, the selectivity ratio in [8] turned out to be 25. The IC50 in data set [10] stood at 8.2 µM.
For the compound `CCCN[C@]12CCC[C@](C)(CC[C@@H]3[C@@H]1CC3(C)C)C2`, the result in data set [4] was Active. Moreover, in data set [10], the IC50 was 45.9 µM.
For `CCCCC(=O)N[C@]12CCC[C@](C)(CC[C@@H]3[C@@H]1CC3(C)C)C2`, in data set [4], the outcome was Active. Besides, the IC50 in data set [10] stood at 55.3 µM.
Regarding `CC1(C)C[C@H](NCc2ccccc2)[C@]23CCC[C@@](C)(CC[C@@H]12)C3`, the result in [4] was Active. The IC50 in [10] is 23.6 µM.
The corresponding values for `CCCCN[C@]12CCC[C@](C)(CC[C@@H]3[C@@H]1CC3(C)C)C2` are “Active” and 37.3 µM.
